This note sets out measurements from ChEMBL document CHEMBL4828720, “Macrocyclic Immunoproteasome Inhibitors as a Potential Therapy for Alzheimer's Disease” (J Med Chem, 2021).

The source made the active and inactive calls. No cut-off for these calls is given here.

The nature of data set [1]: Inhibition of human 20S proteasome Y using Ac-nLPnLD-AMC as fluorogenic substrate measured every minute for 1 hr by fluorescence assay. An outline of the steps: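 Preincubated 1 h with inhibitor at 3-10,000 nM (8 concentrations). Substrates at 100 μM: Ac-PAL-AMC (LMP2), Ac-nLPnLD-AMC (Y), Ac-ANW-AMC (LMP7). Ac-WLA-AMC (X) at 20 μM. AMC fluorescence (360/460 nm) read each minute for 1 h; 3 replicates.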

In data set [2] the target is T1, Proteasome subunit beta type-8 (Homo sapiens, UniProt P28062).
T1 sequence (P28062 whole entry): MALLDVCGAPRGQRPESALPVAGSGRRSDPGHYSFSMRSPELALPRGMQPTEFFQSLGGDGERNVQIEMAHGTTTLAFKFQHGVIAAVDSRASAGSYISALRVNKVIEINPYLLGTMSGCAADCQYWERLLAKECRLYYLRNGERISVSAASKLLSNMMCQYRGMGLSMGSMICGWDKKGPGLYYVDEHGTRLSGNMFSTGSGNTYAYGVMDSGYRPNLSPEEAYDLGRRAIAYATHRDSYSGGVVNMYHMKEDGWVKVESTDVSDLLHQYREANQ
Description: Inhibition of human 20S proteasome LMP7 using Ac-ANW-AMC as fluorogenic substrate measured every minute for 1 hr by fluorescence assay. An outline of the steps:
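Purified human 20S constitutive or immunoproteasome, 50 ng in 20 mM Tris-HCl, 0.5 mM EDTA, 0.035% SDS, pH 8.0. Preincubated 1 h with inhibitor at 3-10,000 nM (8 concentrations). Substrates at 100 μM: Ac-PAL-AMC (LMP2), Ac-nLPnLD-AMC (Y), Ac-ANW-AMC (LMP7). Ac-WLA-AMC (X) at 20 μM. AMC fluorescence (360/460 nm) read each minute for 1 h; 3 replicates.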

For data set [3], the target named is T2, Proteasome subunit beta type-9 (Homo sapiens, UniProt P28065).
T2 sequence (P28065 whole entry): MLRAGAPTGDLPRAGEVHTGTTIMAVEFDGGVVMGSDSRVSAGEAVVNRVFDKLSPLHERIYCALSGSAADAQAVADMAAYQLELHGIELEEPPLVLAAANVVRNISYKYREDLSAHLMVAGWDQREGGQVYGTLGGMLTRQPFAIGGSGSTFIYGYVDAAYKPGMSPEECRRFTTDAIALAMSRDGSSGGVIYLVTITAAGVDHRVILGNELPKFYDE
Description: Inhibition of human 20S proteasome LMP2 activity in human RPMI-8226 cells overexpressing ABCB1 using Ac-PAL-AMC as fluorogenic substrate incubated for 72 hrs by fluorescence assay. It is filed as cell-based.

The species entered for data set [4] is Homo sapiens. Description: Selectivity index, ratio of IC50 for inhibition of human 20S proteasome LMP2 activity in human RPMI-8226 cells overexpressing ABCB1 to IC50 for inhibition of human 20S proteasome LMP2 activity in human RPMI-8226 cells. Type of data set: cell-based. An outline of the steps:
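Carfilzomib-resistant RPMI 8226/ABCB1 line, kept drug-free for two weeks, alongside parental RPMI 8226. Cells exposed to varying inhibitor concentrations for 72 h, n=3 per concentration. Lysates (5 μg protein, pH 8.0 Tris/EDTA/0.035% SDS buffer) read with 100 μM Ac-PAL-AMC at ex 360/em 460 nm every minute for 1 h. IC50 from curve fitting, mean ± SD.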

Data set [5] concerns the target T3, Proteasome subunit beta type-9 (Homo sapiens) (UniProt P28065).
T3 sequence (whole entry): T2 sequence (P28065 whole entry)
In words: Inhibition of human 20S proteasome LMP2 activity in human NCI/ADR-RES cells overexpressing ABCB1 using Ac-PAL-AMC as fluorogenic substrate incubated for 72 hrs in presence and absence of verapamil by fluorescence assay. It is filed as cell-based.

Data set [6] is described as follows: Metabolic stability in ICR mouse liver homogenate at 1 uM measured upto 20 mins by LC-MS/MS analysis. It is filed as ADME, tissue-based. The settings on record: tissue homogenate. An outline of the steps: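 Tissues from male ICR mice, 7 weeks old. Heparinized (25 IU/mL) whole blood, or liver homogenized in ice-cold PBS, prewarmed to 37 °C and spiked to a final 1 μM. Samples taken at 0, 10 and 30 min (blood) or 0, 10 and 20 min (liver). […] Remaining drug quantified by C18 LC-MS/MS.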

The target of data set [7] is T4, Proteasome subunit beta type-9 (Mus musculus) (UniProt P28076).
T4 sequence (whole entry): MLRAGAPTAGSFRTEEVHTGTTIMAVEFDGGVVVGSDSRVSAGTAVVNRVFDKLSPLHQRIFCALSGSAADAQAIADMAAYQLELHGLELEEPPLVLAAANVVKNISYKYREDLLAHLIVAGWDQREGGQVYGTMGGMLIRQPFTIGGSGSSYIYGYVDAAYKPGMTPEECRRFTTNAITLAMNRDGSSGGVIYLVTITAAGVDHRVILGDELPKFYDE
Description: Inhibition of LMP2 in ICR mouse brain homogenate at 10 mg/kg, iv after 1 hr. It is filed as organism-based. An outline of the steps:
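ICR mice received a single intravenous dose of 10 mg/kg. Brain homogenates taken at 1 h post-dose were assayed for compound level and for LMP2 activity.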

Data set [8] has as its system Mus musculus. In words: Cognitive enhancing effect in Tg2576 mouse assessed as improvement in spatial learning and memory by measuring increase in time spent in target quadrant at 10 mg/kg, iv administered twice weekly and measured after 6 days during probe trial by Morris water maze test. Type of data set: functional, organism-based. As to conditions: time 6.0 day. Put shortly: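 Tg2576 mice, 9 months old, given 10 mg/kg twice weekly for 3 weeks. Morris water maze in 25 ± 1 °C water, platform hidden 1-1.5 cm below surface. Three 60-s trials a day from randomized start points for 5 days. Swim paths tracked from an overhead camera. Single probe trial on day 6 scored as time in target quadrant. n=5 treated, n=12 control on days 4-5; Student's t-test.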

Data set [9] deals with Mus musculus. Description: Cognitive enhancing effect in Tg2576 mouse assessed as latency to enter dark compartment at 10 mg/kg, iv administered twice weekly and measured on 7 and 8 days by step-through passive avoidance test. The settings on record: time 7-8 day. It is filed as functional, organism-based. An outline of the steps:
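Tg2576 mice (9-month-old), 10 mg/kg twice weekly for 3 weeks. Step-through passive avoidance run 48 h after the probe test. Learning trial: 0.45 mA, 3 s shock on entering the dark room. Testing trial 24 h later (day 8) without shock, timed as latency to re-enter the dark chamber from the lighted compartment. n=5; Student's t-test.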

The species named for data set [10] is Mus musculus. Description: Protection against inflammation-triggered RPE degeneration in Tg2576 mouse by immunostaining based confocal microscopic analysis. Type of data set: functional, organism-based. Put shortly:
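RPE collected after behavioral testing from treated Tg2576 mice and from age-matched non-transgenic ICR mice. Eyecups dissected in ice-cold PBS and retina removed. Tissue permeabilized with 0.2% Triton X-100 for 15 min, blocked with 3% BSA, then anti-β-catenin (1:100) overnight at 4 °C. Alexa 555 secondary 2 h, imaged by confocal microscopy.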

Data set [11] concerns the target Proteasome subunit beta type-9 (Mus musculus) (UniProt P28076). In words: Inhibition of LMP2 in mouse BV-2 cells assessed as reduction in LPS-stimulated IL-1alpha release by ELISA.
Data set [12] concerns Proteasome subunit beta type-9 (Canis lupus familiaris). In words: Inhibition of canine 20S proteasome LMP2 activity in MDCK-II cells overexpressing ABCG2 using Ac-PAL-AMC as fluorogenic substrate by fluorescence assay.

`C[C@]1(C(=O)[C@H](Cc2ccccc2)NC(=O)[C@@H]2Cc3ccc(cc3)OCCCCCCCC(=O)N3CCC[C@H]3C(=O)N2)CO1`: the IC50 is 8380 nM in data set [1], 399 nM in data set [2] and 106 nM in data set [3]. In addition, the Ratio IC50 in data set [4] was 3.3. Also, the inhibition entry in data set [5], in data set [11] and in data set [12] was “Active” in each case. Besides, in data set [6], the Stability entry is recorded as “Stable”. In addition, the inhibition entry in data set [7] is “inactive”. The result in [8], in [9] and in data set [10] was Active.

By IC50 is commonly meant the midpoint of a concentration-inhibition curve. Higher therefore signals lower potency.
